Experimental data published in ChEMBL document CHEMBL1125768, “Peptide derivatives specific for a Plasmodium falciparum proteinase inhibit the human erythrocyte invasion by merozoites” (J Med Chem, 1991).
Square brackets hold non-standard residues; d marks the D form. Peptide text beside a SMILES is read from it. * marks the point of attachment. NH(9-Et-carbazol-3-yl) = CCn1c2ccccc2c2cc(N*)ccc21; X1 = O=C(C(O)C(O)C(O)C(O)CO)*; Boc = CC(C)(C)OC(=O)*; Sar = CNCC(=O)O

Legend:
[1] = test system: Plasmodium falciparum; assay: Substrate affinity for Plasmodium falciparum 68 neutral proteinase.; type: functional
In short: (§1)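 Pf 68 proteinase purified from FcR-3 schizonts, incubated with peptidyl-AEC substrates (0.5-2.0 mM) in 50 mM Tris-HCl pH 7.4, 30 min at 37 °C. Free AEC extracted into ethyl acetate, fluorescence read at ex 370/em 430 nm. A 10 μg/mL trypsin total-release digest served as reference. Km and rates from Lineweaver-Burk plots; Vrel is the rate relative to S-1.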

[2] = test system: Plasmodium falciparum; assay: Relative rate of hydrolysis by Plasmodium falciparum 68 neutral proteinase; type: functional; in short: as §1
[3] = test system: Plasmodium falciparum; assay: In vitro inhibition of Plasmodium falciparum 68 neutral proteinase activity by reinvasion of red blood cells; type: functional, organism-based
In short: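 Synchronized schizonts (44-48 h) from a 4-h synchronized culture, collected by Plasmagel, added to washed healthy erythrocytes at 5% hematocrit to 4-5% parasitemia, with peptide in complete medium with 5% serum. Incubated 4-6 h in a candle jar. New rings counted on Giemsa smears (5000 RBC). Inhibition = 100 − (R/R0 × 100). IC50 from 6-h runs, 5% initial segmenters, triplicate.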

[4] = test system: Plasmodium falciparum; assay: Inhibitory activity against Plasmodium falciparum 68 neutral proteinase.; type: functional
In short: (§2)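 Purified Pf 68 proteinase (FcR-3 schizonts; chromatofocusing then gel filtration; 20 μL extract). Inhibitors at 0.005-1 mM preincubated with 0.19 mM GlcA-Val-Leu-Gly-Lys-AEC in 50 mM Tris-HCl pH 7.4, then 30 min at 37 °C. Released AEC extracted into ethyl acetate, fluorescence read at ex 370/em 430 nm. Enzyme-free control for each inhibitor. I50 read from the activity-versus-concentration plot.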

[5] = test system: Plasmodium falciparum; assay: Inhibitory activity against Plasmodium falciparum 68 neutral proteinase; type: functional; details: read-out: I50; in short: as §2
[6] = test system: Plasmodium falciparum; assay: Reaction velocity for Plasmodium falciparum 68 neutral proteinase.; type: functional; in short: as §1

IC50 [3] [mM] | IC50 [5] [mM] | SMILES | Km [1] [µM] | Vrel [2] | Ki [4] [mM] | Vm [6] [uM ml-1]
– | – | CCn1c2ccccc2c2cc(NC(=O)[C@H](CCCCN)NC(=O)CNC(=O)[C@@H](NC(=O)[C@@H](NC(=O)C(O)C(O)C(O)C(O)CO)C(C)C)[C@@H](C)O)ccc21 (some centres not stated) (X1-VTGK-{NH(9-Et-carbazol-3-yl)}) | 1250 | 26 | – | –
– | – | CCn1c2ccccc2c2cc(NC(=O)[C@H](CCCCN)NC(=O)[C@H](C)NC(=O)[C@H](C)NC(=O)[C@H](C)NC(=O)C(O)C(O)C(O)C(O)CO)ccc21 (some centres not stated) (X1-AAAK-{NH(9-Et-carbazol-3-yl)}) | 5000 | 29 | – | –
– | – | CCn1c2ccccc2c2cc(NC(=O)[C@H](CCCCN)NC(=O)CN(C)C(=O)[C@H](CC(C)C)NC(=O)[C@@H](NC(=O)C(O)C(O)C(O)C(O)CO)C(C)C)ccc21 (some centres not stated) (X1-VL[Sar]K-{NH(9-Et-carbazol-3-yl)}) | 1670 | 80 | – | –
> 10 | > 2 | CCN(CC)C(=O)[C@H](CCCCN)NC(=O)CNC(=O)[C@H](CC(C)C)NC(=O)[C@@H](NC(=O)[C@H](O)[C@@H](O)[C@H](O)[C@H](O)CO)C(C)C | – | – | > 2.5 | –
– | – | CCn1c2ccccc2c2cc(NC(=O)[C@H](CCCCN)NC(=O)CNC(=O)[C@H](COC(=O)c3ccccc3)NC(=O)C(O)C(O)C(O)C(O)CO)ccc21 (some centres not stated) | > 10000 | <3 | – | –
> 10 | > 2 | CC(C)C[C@H](NC(=O)[C@@H](NC(=O)[C@H](O)[C@@H](O)[C@H](O)[C@H](O)CO)C(C)C)C(=O)NCC(=O)N[C@@H](CCCCN)C(=O)O | – | – | > 2.5 | –
0.9 | 0.47 | CCNC(=O)[C@H](CCCCN)NC(=O)CNC(=O)[C@H](CC(C)C)NC(=O)[C@@H](NC(=O)[C@H](O)[C@@H](O)[C@H](O)[C@H](O)CO)C(C)C | – | – | 0.48 | –
– | – | CCn1c2ccccc2c2cc(NC(=O)[C@H](CCCN=C(N)N)NC(=O)CNC(=O)[C@H](CO)NC(=O)C(O)C(O)C(O)C(O)CO)ccc21 (some centres not stated) | > 10000 | <3 | – | –
– | – | CCn1c2ccccc2c2cc(NC(=O)[C@H](CCCCN)NC(=O)CNC(=O)[C@H](CC(C)C)NC(=O)[C@H](CO)NC(=O)C(O)C(O)C(O)C(O)CO)ccc21 (some centres not stated) (X1-SLGK-{NH(9-Et-carbazol-3-yl)}) | 1140 | 17 | – | –
– | 1.5 | CC(C)C[C@H](NC(=O)[C@@H](NC(=O)[C@H](O)[C@@H](O)[C@H](O)[C@H](O)CO)C(C)C)C(=O)NCC(=O)N[C@@H](CCCCN)C(=O)NC(CO)CO | – | – | 1.46 | –
– | > 2 | CCNC(=O)CNC(=O)[C@H](CCCN=C(N)N)NC(=O)[C@@H]1CCCN1C(=O)[C@H](CC(=O)O)NC(=O)OC(C)(C)C (Boc-DPRG-NHEt) | – | – | > 2.5 | –
> 10 | > 2 | CCNC(=O)[C@H](C)NC(=O)CNC(=O)[C@H](CC(C)C)NC(=O)[C@@H](NC(=O)[C@H](O)[C@@H](O)[C@H](O)[C@H](O)CO)C(C)C | – | – | > 2.5 | –
– | 1 | CC(C)C[C@H](NC(=O)[C@@H](NC(=O)[C@H](O)[C@@H](O)[C@H](O)[C@H](O)CO)C(C)C)C(=O)NCC(=O)N[C@@H](CCCN=C(N)N)C(=O)N(C)CC(=O)O | – | – | 1.22 | –
– | – | CCn1c2ccccc2c2cc(NC(=O)[C@H](CCCCN)NC(=O)CNC(=O)[C@H](CC(C)C)NC(=O)[C@@H](NC(=O)OC(C)(C)C)C(C)C)ccc21 (Boc-VLGK-{NH(9-Et-carbazol-3-yl)}) | 1140 | 11 | – | –
– | – | CCn1c2ccccc2c2cc(NC(=O)[C@H](CCCN=C(N)N)NC(=O)CNC(=O)[C@H](CC(C)C)NC(=O)[C@@H](NC(=O)C(O)C(O)C(O)C(O)CO)C(C)C)ccc21 (some centres not stated) (X1-VLGR-{NH(9-Et-carbazol-3-yl)}) | 400 | 89 | – | –
– | > 2 | CC(C)C[C@H](NC(=O)[C@@H](NC(=O)[C@H](O)[C@@H](O)[C@H](O)[C@H](O)CO)C(C)C)C(=O)NCC(=O)N[C@@H](CCCCN)C(=O)N1CCC[C@H]1C(=O)O | – | – | > 2.5 | –
> 10 | – | CCNC(=O)CNC(=O)[C@H](CCCN=C(N)N)NC(=O)[C@H](Cc1ccccc1)NC(=O)[C@H](CC(=O)O)NC(C)=O (Ac-DFRG-NHEt) | – | – | > 2.5 | –
– | – | CCn1c2ccccc2c2cc(NC(=O)[C@H](CCCCN)NC(=O)CNC[C@@H](NC(=O)C(O)C(O)C(O)C(O)CO)C(C)O)ccc21 (some centres not stated) | 5600 | 23 | – | –
– | – | CCn1c2ccccc2c2cc(NC(=O)[C@H](CCCCN)NC(=O)CNC(=O)[C@H](CC(C)C)NC(=O)[C@@H](NC(=O)C(O)C(O)C(O)C(O)CO)[C@@H](C)O)ccc21 (some centres not stated) (X1-TLGK-{NH(9-Et-carbazol-3-yl)}) | 770 | 74 | – | –
– | – | CCn1c2ccccc2c2cc(NC(=O)[C@H](CCCCN)NC(=O)CNC(=O)[C@H](CC(C)C)NC(=O)[C@@H](NC(=O)C(O)C(O)C(O)C(O)CO)C(C)C)ccc21 (some centres not stated) (X1-VLGK-{NH(9-Et-carbazol-3-yl)}) | 380 | 100 | – | 35
– | – | CC[C@H](C)[C@H](NC(=O)C(O)C(O)C(O)C(O)CO)C(=O)N[C@H](CNCC(=O)N[C@@H](CCCN=C(N)N)C(=O)Nc1ccc2c(c1)c1ccccc1n2CC)C(C)C (some centres not stated) | 6250 | 3 | – | –
– | – | CCn1c2ccccc2c2cc(NC(=O)[C@H](CCCCN)NC(=O)CNC[C@H](CC(C)C)NC(=O)[C@H](N)C(C)C)ccc21 | > 10000 | <3 | – | –
– | – | CC[C@H](C)[C@H](NC(=O)C(O)C(O)C(O)C(O)CO)C(=O)N[C@H](C(=O)NCC(=O)N[C@@H](CCCCN)C(=O)Nc1ccc2c(c1)c1ccccc1n2CC)C(C)C (some centres not stated) (X1-IVGK-{NH(9-Et-carbazol-3-yl)}) | 950 | 43 | – | –
– | 0.32 | CC(C)C[C@H](NC(=O)[C@@H](NC(=O)[C@H](O)[C@@H](O)[C@H](O)[C@H](O)CO)C(C)C)C(=O)NCC(=O)N[C@@H](CCCCN)C(=O)N(C)CC(=O)O | – | – | 0.25 | –
– | 2 | CC(C)C[C@H](NC(=O)[C@@H](NC(=O)[C@H](O)[C@@H](O)[C@H](O)[C@H](O)CO)C(C)C)C(=O)N(C)CC(=O)N[C@@H](CCCN=C(N)N)C(=O)N(C)CC(=O)O | – | – | 2.5 | –
– | – | CCn1c2ccccc2c2cc(NC(=O)[C@H](CCCCN)NC(=O)CNC(=O)[C@H](CO)NC(=O)C(O)C(O)C(O)C(O)CO)ccc21 (some centres not stated) | 730 | 140 | – | –
